Data set [1] deals with KB. The experiment in a line: Cytotoxicity against human KB cells. Format: functional, cell-based.
Data set [2] has as its system Mus musculus. The experiment in a line: Toxicity in mouse P388 cells xenografted CDF1 mouse assessed as survival time at 10 mg/kg, ip. The note with it: in vivo. The format is organism-based. Details: dose 10 mg/kg, route intraperitoneal; call rule not given here. The gist of the method:
(§1)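 Two CDF1 mice per dose received P388 leukaemia cells intravenously, then a single intraperitoneal injection of the compound at 10, 5 or 2.5 mg/kg. The read-out was survival time in days after injection, compared with the average survival of the grafted mice.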

The test system of data set [3] is Mus musculus. As to the kind of experiment: Toxicity in mouse P388 cells xenografted CDF1 mouse assessed as survival time at 5 mg/kg, ip. The format is organism-based. Details: dose 5 mg/kg, route intraperitoneal. The note with it: in vivo. The gist of the method:
as §1

The subject of data set [4] is Mus musculus. As to the kind of experiment: Toxicity in mouse P388 cells xenografted CDF1 mouse assessed as survival time at 2.5 mg/kg, ip. The format is organism-based. The following applies: in vivo. Details: dose 2.5 mg/kg, route intraperitoneal. In a few lines: as §1
Setting [5] is: Homo sapiens, KB, read-out: IC50.

The values below come from ChEMBL document CHEMBL1155764, “Cytotoxicity of Rhamnosylanthraquinones and Rhamnosylanthrones from Rhamnus nepalensis” (J Nat Prod, 2001).

Consider `CC(=O)O[C@@H]1[C@@H](O)[C@H](C)O[C@@H](Oc2cc(O)c3c(c2)[C@H]([C@H]2c4cc(C)cc(O)c4C(=O)c4c(O)cc(O[C@@H]5O[C@@H](C)[C@H](OC(C)=O)[C@@H](O)[C@H]5OC(C)=O)cc42)c2cc(C)cc(O)c2C3=O)[C@@H]1OC(C)=O`, for which, in data set [1] (setting [5]), the IC50 (usually the midpoint of a concentration-inhibition curve) was 800 nM.
The same measure, in the same setting: in the case of `Cc1cc(O)c2c(c1)Cc1cc(O)cc(O)c1C2=O` [EMODIN ANTHRONE] it was 3900 nM.
Same read-out and setting: with `CC(=O)O[C@@H]1[C@@H](O)[C@H](C)O[C@@H](Oc2cc(O)c3c(c2)[C@H]([C@H]2c4cc(C)cc(O)c4C(=O)c4c(O)cc(O[C@@H]5O[C@@H](C)[C@H](O)[C@@H](OC(C)=O)[C@H]5OC(C)=O)cc42)c2cc(C)cc(O)c2C3=O)[C@@H]1OC(C)=O` the figure was 900 nM.
As for `Cc1cc(O)c2c(c1)[C@H]([C@H]1c3cc(C)cc(O)c3C(=O)c3c(O)cc(O)cc31)c1cccc(O)c1C2=O`, the half-inhibitory concentration (IC50) in data set [1] (setting [5]) is 1400 nM.
On the same count and under the same terms, in the case of `CC(=O)O[C@@H]1[C@@H](O)[C@H](C)O[C@@H](Oc2cc(O)c3c(c2)[C@H]([C@H]2c4cc(C)cc(O)c4C(=O)c4c(O)cc(O)cc42)c2cc(C)cc(O)c2C3=O)[C@@H]1OC(C)=O` it was 1300 nM; in that of `CC(=O)O[C@@H]1[C@@H](O)[C@H](C)O[C@@H](Oc2cc(O)c3c(c2)[C@@H]([C@@H]2c4cc(C)cc(O)c4C(=O)c4c(O)cc(O[C@@H]5O[C@@H](C)[C@H](OC(C)=O)[C@@H](O)[C@H]5OC(C)=O)cc42)c2cc(C)cc(O)c2C3=O)[C@@H]1OC(C)=O`, 1000 nM.
On the same count and under the same terms, in the case of `Cc1cc(O)c2c(c1)[C@H]([C@@H]1c3cccc(O)c3C(=O)c3c(O)cc(C)cc31)c1cccc(O)c1C2=O` it was 1200 nM.
In the case of `CC(=O)O[C@@H]1[C@@H](O)[C@H](C)O[C@@H](Oc2cc(O)c3c(c2)Cc2cc(C)cc(O)c2C3=O)[C@@H]1OC(C)=O` [PRINOIDIN], the half-inhibitory concentration (IC50) in data set [1] (setting [5]) was 45 nM. Moreover, the Survival turned out to be 2 days in data set [2], 4 days in data set [3] and 7 days in data set [4].
Take `CC(=O)O[C@@H]1[C@@H](OC(C)=O)[C@H](Oc2cc(O)c3c(c2)C(C(C)=O)c2cc(C)cc(O)c2C3=O)O[C@@H](C)[C@H]1OC(C)=O` (some centres not stated): the IC50 in data set [1] (setting [5]) was 70 nM.
Regarding `CC(=O)O[C@@H]1[C@@H](O)[C@H](C)O[C@@H](Oc2cc(O)c3c(c2)[C@H]([C@@H]2c4cc(C)cc(O)c4C(=O)c4c(O)cc(O[C@@H]5O[C@@H](C)[C@H](O)[C@@H](OC(C)=O)[C@H]5OC(C)=O)cc42)c2cc(C)cc(O)c2C3=O)[C@@H]1OC(C)=O`, in data set [1] (setting [5]), the IC50 turned out to be 2500 nM.
For the compound `CC(=O)O[C@H]1[C@H](Oc2cc(O)c3c(c2)C(=O)c2cc(C)cc(O)c2C3=O)O[C@@H](C)[C@H](O)[C@H]1O`, the IC50 result in data set [1] (kb) was “Not Active”.
`CC(=O)O[C@@H]1[C@@H](O)[C@H](C)O[C@@H](Oc2cc(O)c3c(c2)C(=O)c2cc(C)cc(O)c2C3=O)[C@@H]1OC(C)=O`: the IC50 in data set [1] (setting [5]) worked out at 1900 nM.
Consider `CC(=O)O[C@@H]1[C@@H](O)[C@H](C)O[C@@H](Oc2cc(O)c3c(c2)[C@@H]([C@@H]2c4cc(C)cc(O)c4C(=O)c4c(O)cc(O)cc42)c2cc(C)cc(O)c2C3=O)[C@@H]1OC(C)=O`, for which the IC50 in data set [1] (setting [5]) was determined as 3300 nM.
The same measure, in the same setting: with `CC(=O)O[C@@H]1[C@@H](O)[C@H](C)O[C@@H](Oc2cc(O)c3c(c2)[C@H]([C@@H]2c4cc(C)cc(O)c4C(=O)c4c(O)cc(O[C@@H]5O[C@@H](C)[C@H](OC(C)=O)[C@@H](O)[C@H]5OC(C)=O)cc42)c2cc(C)cc(O)c2C3=O)[C@@H]1OC(C)=O` the figure was 1200 nM; with `CC(=O)O[C@@H]1[C@@H](O)[C@H](C)O[C@@H](Oc2cc(O)c3c(c2)[C@H]([C@@H]2c4cc(C)cc(O)c4C(=O)c4c(O)cc(O)cc42)c2cc(C)cc(O)c2C3=O)[C@@H]1OC(C)=O`, 4500 nM.
On the same count and under the same terms, with `Cc1cc(O)c2c(c1)[C@@H]([C@H]1c3cc(C)cc(O)c3C(=O)c3c(O)cc(O)cc31)c1cc(O)cc(O)c1C2=O` the figure was 1100 nM.
Turning to `CC(=O)Oc1cc(C)cc2c1C(=O)c1c(OC(C)=O)cc(O[C@@H]3O[C@@H](C)[C@H](OC(C)=O)[C@@H](OC(C)=O)[C@H]3OC(C)=O)cc1C2=O` [FRANGULIN A PERACETATE], the half-maximal inhibitory concentration (IC50) entry in data set [1] (kb) is given as “Not Active”.
As for `Cc1cc(O)c2c(c1)[C@H]([C@H]1c3cccc(O)c3C(=O)c3c(O)cc(C)cc31)c1cccc(O)c1C2=O`, the concentration for half-maximal inhibition (IC50) in data set [1] (setting [5]) amounted to 200 nM.
`CC(=O)O[C@@H]1[C@@H](OC(C)=O)[C@H](C)O[C@@H](Oc2cc(O)c3c(c2)C(=O)c2cc(C)cc(O)c2C3=O)[C@@H]1OC(C)=O`: in data set [1] (kb), the IC50 result is recorded as “Not Active”.
Turning to `CC(=O)O[C@@H]1[C@@H](O)[C@H](C)O[C@@H](Oc2cc(O)c3c(c2)C(=O)c2cc(C)cc(O)c2C3=O)[C@@H]1O`, the half-inhibitory concentration (IC50) result in data set [1] (kb) is on record as “Not Active”.
For the compound `CC(=O)O[C@@H]1[C@@H](O)[C@H](C)O[C@@H](Oc2cc(O)c3c(c2)[C@@H]([C@H]2c4cc(C)cc(O)c4C(=O)c4c(O)cc(O)cc42)c2cc(C)cc(O)c2C3=O)[C@@H]1OC(C)=O`, the IC50 in data set [1] (setting [5]) turned out to be 800 nM.
For `Cc1cc(O)c2c(c1)[C@H]([C@H]1c3cc(C)cc(O)c3C(=O)c3c(O)cc(O)cc31)c1cc(O)cc(O)c1C2=O`, the 50% inhibitory concentration (IC50) in data set [1] (setting [5]) came to 2500 nM.
With `Cc1cc(O)c2c(c1)C(=O)c1cccc(O)c1C2=O` [CHRYSOPHANOL], the IC50 result in data set [1] (kb) was “Not Active”.
Consider `Cc1cc(O)c2c(c1)[C@H]([C@@H]1c3cc(C)cc(O)c3C(=O)c3c(O)cc(O)cc31)c1cccc(O)c1C2=O`, for which the half-inhibitory concentration (IC50) in data set [1] (setting [5]) amounted to 3400 nM.
Take `COc1cccc2c1C(=O)c1c(O)c3c(c(O)c1C2=O)C[C@@](O)(C(=O)CO)C[C@@H]3O[C@H]1C[C@H](N)[C@H](O)[C@H](C)O1` [DOXORUBICIN]: the IC50 in data set [1] (setting [5]) stood at 200 nM.
As to `Cc1cc(O)c2c(c1)C(=O)c1cc(O)cc(O)c1C2=O` [EMODIN], in data set [1] (kb), the IC50 entry is recorded as “Not Active”.
As to `Cc1cc(O)c2c(c1)[C@@H]([C@H]1c3cccc(O)c3C(=O)c3c(O)cc(C)cc31)c1cc(O)cc(O)c1C2=O`, the IC50 in data set [1] (setting [5]) was found to be 1800 nM.
As for `Cc1cc(O)c2c(c1)[C@@H]([C@H]1c3cc(C)cc(O)c3C(=O)c3c(O)cc(O)cc31)c1cccc(O)c1C2=O`, in data set [1] (setting [5]), the half-inhibitory concentration (IC50) was 1200 nM.
Take `COc1cc(O)c2c(c1)C(=O)c1cc(C)cc(O)c1C2=O` [PHYSCION]: in data set [1] (kb), the IC50 entry is reported as “Not Active”.
